Experiment [1] relates to Mus musculus. As to the kind of experiment: Immunostimulatory activity in C57BL/6 mouse assessed as inhibition of 5'-CTATCTGACGTTCTCTGT-3'-induced KC production in serum at 5 mg/kg, sc administered 24 hrs prior to 5'-CTATCTGACGTTCTCTGT-3' challenge measured after 2 hrs by Luminex multiplex assay. The class given is functional. The note with it: C57BL/6, sc, route subcutaneous.

The subject of experiment [2] is Mus musculus. As to the kind of experiment: Immunostimulatory activity in C57BL/6 mouse assessed as inhibition of LPS-induced TNFalpha production in serum at 10 mg/kg, sc administered 24 hrs prior to LPS challenge measured after 2 hrs by Luminex multiplex assay.
The subject of experiment [3] is Mus musculus. Nature of the experiment: Immunostimulatory activity in C57BL/6 mouse assessed as inhibition of 5'-CTATCTGACGTTCTCTGT-3'-induced IL6 production in serum at 5 mg/kg, sc administered 24 hrs prior to 5'-CTATCTGACGTTCTCTGT-3' challenge measured after 2 hrs by Luminex multiplex assay. Format: functional. The note with it: C57BL/6, sc, route subcutaneous.

The subject of experiment [4] is Mus musculus. Nature of the experiment: Immunostimulatory activity in C57BL/6 mouse assessed as inhibition of TLR3 agonist-induced MIP1a production in serum at 10 mg/kg, sc administered 24 hrs prior to TLR3 agonist challenge measured after 2 hrs by Luminex multiplex assay.
The subject of experiment [5] is Mus musculus. Nature of the experiment: Immunostimulatory activity in C57BL/6 mouse assessed as inhibition of TLR3 agonist-induced MCP1 production in serum at 10 mg/kg, sc administered 24 hrs prior to TLR3 agonist challenge measured after 2 hrs by Luminex multiplex assay.
In experiment [6] the test system is Mus musculus. As to the kind of experiment: Immunostimulatory activity in C57BL/6 mouse assessed as inhibition of LPS-induced MCP1 production in serum at 10 mg/kg, sc administered 24 hrs prior to LPS challenge measured after 2 hrs by Luminex multiplex assay.
Experiment [7] concerns Mus musculus. As to the kind of experiment: Immunostimulatory activity in C57BL/6 mouse assessed as inhibition of 5'-CTATCTGACGTTCTCTGT-3'-induced TNFalpha production in serum at 5 mg/kg, sc administered 24 hrs prior to 5'-CTATCTGACGTTCTCTGT-3' challenge measured after 2 hrs by Luminex multiplex assay. The class given is functional. The note with it: C57BL/6, sc, route subcutaneous.

The test system of experiment [8] is Mus musculus. As to the kind of experiment: Immunostimulatory activity in C57BL/6 mouse assessed as inhibition of 0.25 mg/kg 5'-CTATCTGACGTTCTCTGT-3'-induced IL12 production in serum at 10 mg/kg, sc administered 24 hrs prior to 5'-CTATCTGACGTTCTCTGT-3' challenge measured after 2 hrs by sandwich ELISA. The class given is functional. The gist of the method: (§1)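 C57BL/6 mice received 10 mg/kg ODN sc in the right flank. After 24 h, the CpG TLR9 agonist ODN was given sc in the left flank at 0.25, 0.5 or 1 mg/kg. Serum IL-12 was measured by ELISA 2 h after challenge. Naive mice served as reference. Representative of two experiments.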

For experiment [9], the system named is Mus musculus. As to the kind of experiment: Immunostimulatory activity in C57BL/6 mouse assessed as inhibition of TLR3 agonist-induced KC production in serum at 10 mg/kg, sc administered 24 hrs prior to TLR3 agonist challenge measured after 2 hrs by Luminex multiplex assay.
Experiment [10] concerns Mus musculus. Nature of the experiment: Immunostimulatory activity in C57BL/6 mouse assessed as inhibition of 5'-CTATCTGACGTTCTCTGT-3'-induced MIG production in serum at 5 mg/kg, sc administered 24 hrs prior to 5'-CTATCTGACGTTCTCTGT-3' challenge measured after 2 hrs by Luminex multiplex assay. The class given is functional. The note with it: C57BL/6, sc, route subcutaneous.

Experiment [11] relates to Mus musculus. As to the kind of experiment: Immunostimulatory activity in C57BL/6 mouse assessed as inhibition of LPS-induced IL6 production in serum at 10 mg/kg, sc administered 24 hrs prior to LPS challenge measured after 2 hrs by Luminex multiplex assay.
The test system of experiment [12] is Mus musculus. Nature of the experiment: Immunostimulatory activity in C57BL/6 mouse assessed as inhibition of TLR3 agonist-induced TNFalpha production in serum at 10 mg/kg, sc administered 24 hrs prior to TLR3 agonist challenge measured after 2 hrs by Luminex multiplex assay.
Experiment [13] has as its system Mus musculus. As to the kind of experiment: Immunostimulatory activity in C57BL/6 mouse assessed as inhibition of 5'-CTATCTGACGTTCTCTGT-3'-induced IP10 production in serum at 5 mg/kg, sc administered 24 hrs prior to 5'-CTATCTGACGTTCTCTGT-3' challenge measured after 2 hrs by Luminex multiplex assay. Format: functional. The note with it: C57BL/6, sc, route subcutaneous.

Experiment [14] relates to Mus musculus. Nature of the experiment: Immunostimulatory activity in C57BL/6 mouse assessed as inhibition of 1 mg/kg 5'-CTATCTGACGTTCTCTGT-3'-induced IL12 production in serum at 10 mg/kg, sc administered 24 hrs prior to 5'-CTATCTGACGTTCTCTGT-3' challenge measured after 2 hrs by sandwich ELISA. Format: functional. The essentials: as §1
Experiment [15] concerns Mus musculus. As to the kind of experiment: Immunostimulatory activity in C57BL/6 mouse assessed as inhibition of LPS-induced MIG production in serum at 10 mg/kg, sc administered 24 hrs prior to LPS challenge measured after 2 hrs by Luminex multiplex assay.
For experiment [16], the system named is Mus musculus. Nature of the experiment: Immunostimulatory activity in C57BL/6 mouse assessed as inhibition of TLR3 agonist-induced IL10 production in serum at 10 mg/kg, sc administered 24 hrs prior to TLR3 agonist challenge measured after 2 hrs by Luminex multiplex assay.
Experiment [17] concerns Mus musculus. Nature of the experiment: Immunostimulatory activity in C57BL/6 mouse assessed as inhibition of TLR3 agonist-induced IP10 production in serum at 10 mg/kg, sc administered 24 hrs prior to TLR3 agonist challenge measured after 2 hrs by Luminex multiplex assay.
The test system of experiment [18] is Mus musculus. Nature of the experiment: Immunostimulatory activity in C57BL/6 mouse assessed as inhibition of 5'-CTATCTGACGTTCTCTGT-3'-induced IL12 production in serum at 10 mg/kg, sc administered 72 hrs prior to 5'-CTATCTGACGTTCTCTGT-3' challenge measured after 2 hrs by sandwich ELISA. The class given is functional. The note with it: C57BL/6, sc, route subcutaneous. The essentials:
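C57BL/6 mice received 10 mg/kg ODN sc in the right flank. The TLR9 agonist ODN was then given at 0.5 mg/kg sc in the left flank 24, 48 or 72 h later. Serum IL-12 was measured by ELISA 2 h after challenge. Naive serum served as reference. Representative of three experiments.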

Experiment [19] concerns Mus musculus. As to the kind of experiment: Immunostimulatory activity in C57BL/6 mouse assessed as inhibition of 0.5 mg/kg 5'-CTATCTGACGTTCTCTGT-3'-induced IL12 production in serum at 10 mg/kg, sc administered 24 hrs prior to 5'-CTATCTGACGTTCTCTGT-3' challenge measured after 2 hrs by sandwich ELISA. Format: functional. The essentials: as §1
A general note: In an ELISA, binding on a coated surface is turned into a signal by an enzyme label.

For experiment [20], the system named is Mus musculus. As to the kind of experiment: Immunostimulatory activity in C57BL/6 mouse assessed as inhibition of TLR7 agonist-induced IL10 production in serum at 5 mg/kg, sc administered 24 hrs prior to TLR7 agonist challenge measured after 2 hrs by Luminex multiplex assay. The note with it: C57BL/6, sc, route subcutaneous. Format: functional.

Each structure is given as a SMILES string. The source made the active and inactive calls. No cut-off for these calls is given here.

For orientation: inhibition in vivo means the percentage by which the read-out fell short of the control. As for `COC1[C@H](n2cnc3c(=O)[nH]c(N)nc32)O[C@H](COP(=O)(S)O[C@H]2C[C@H](n3cc(C)c(N)nc3=O)O[C@@H]2COP(=O)(S)O[C@H]2C[C@H](n3cnc4c(N)ncnc43)O[C@@H]2COP(=O)(S)O[C@H]2C[C@H](n3cnc4c(=O)[nH]c(N)nc43)O[C@@H]2COP(=O)(S)O[C@H]2C[C@H](n3cc(C)c(=O)[nH]c3=O)O[C@@H]2COP(=O)(S)O[C@H]2C[C@H](n3ccc(N)nc3=O)O[C@@H]2COP(=O)(S)O[C@H]2C[C@H](n3cc(C)c(=O)[nH]c3=O)O[C@@H]2COP(=O)(S)O[C@H]2C[C@H](n3cnc4c(N)ncnc43)O[C@@H]2COP(=O)(S)O[C@H]2C[C@H](n3cc(C)c(=O)[nH]c3=O)O[C@@H]2COP(=O)(S)O[C@H]2C[C@H](n3ccc(N)nc3=O)O[C@@H]2CO)[C@H]1OP(=O)(S)OC[C@H]1O[C@@H](n2cc(C)c(=O)[nH]c2=O)C[C@@H]1OP(=O)(S)OC[C@H]1O[C@@H](n2cc(C)c(=O)[nH]c2=O)C[C@@H]1OP(=O)(S)OC[C@H]1O[C@@H](n2ccc(N)nc2=O)C[C@@H]1OP(=O)(S)OC[C@H]1O[C@@H](n2cc(C)c(=O)[nH]c2=O)C[C@@H]1OP(=O)(S)OC[C@H]1O[C@@H](n2ccc(N)nc2=O)C[C@@H]1OP(=O)(S)OC[C@H]1O[C@@H](n2cc(C)c(=O)[nH]c2=O)C[C@@H]1OP(=O)(S)OC[C@H]1O[C@@H](n2cnc3c(=O)[nH]c(N)nc32)C[C@@H]1OP(=O)(S)OC[C@H]1O[C@@H](n2cc(C)c(=O)[nH]c2=O)C[C@@H]1O` (stereo not given in full), the inhibition in vivo at 5 mg/kg with Mus musculus [1], in the experiment on Mus musculus [3], in the experiment on Mus musculus [7], with Mus musculus [10], in the experiment with Mus musculus [13] and in the experiment on Mus musculus [20] was 50% throughout. The result in the experiment with Mus musculus [2], with Mus musculus [4], in the experiment on Mus musculus [5], with Mus musculus [6], with Mus musculus [9] and in the experiment with Mus musculus [11] was inactive. Moreover, the outcome with Mus musculus [12], in the experiment on Mus musculus [15], in the experiment on Mus musculus [16] and with Mus musculus [17] was inactive. Further, the “inhibition (INH)” value in the experiment on Mus musculus [8] was determined as 85%; in the experiment on Mus musculus [14], 46%; with Mus musculus [19] it was 66%. For the same molecule, the inhibition in vivo at 10 mg/kg with Mus musculus [18] was determined as 35%.

Source of the values: ChEMBL document CHEMBL1152452, “Modifications incorporated in CpG motifs of oligodeoxynucleotides lead to antagonist activity of toll-like receptors 7 and 9” (2009).
